The text below walks through data of ChEMBL document CHEMBL5696442, “Discovery of type II inhibitors of TGFβ-activated kinase 1 (TAK1) and mitogen-activated protein kinase kinase kinase kinase 2 (MAP4K2)” (J Med Chem, 2015).

For experiment [1], the target named is Ribosomal protein S6 kinase alpha-3 (Homo sapiens) (UniProt P51812). Description: Inhibition of RSK2 domain1 Lys2 labeling site harbouring DLKPENILLDEEGHIK in human A-375 cells at 5 uM by KiNativ Profiling analysis relative to control. In kind it is cell-based. A digest of the protocol:
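Live A375 melanoma cells treated with compound at 5 or 0.5 μM, then lysed. Lysate kinases were labeled with a lysine-reactive ATP or ADP-biotin probe. Inhibition was read as protection of labeling sites from the probe.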

Experiment [2] addresses Tyrosine-protein kinase Yes (Homo sapiens) (UniProt P07947). In words: Inhibition of YES ACT labeling site in human A-375 cells at 0.05 uM by KiNativ Profiling analysis relative to control. In kind it is cell-based.
Experiment [3] deals with Ephrin type-A receptor 7 (Homo sapiens) (UniProt Q15375). Description: Inhibition of EPHA7 (unknown origin) at 10 uM by Ambit Kinomescan binding assay.
The target in experiment [4] is T1, Serine/threonine-protein kinase STK11 (Homo sapiens) (UniProt Q15831).
T1 sequence (whole entry): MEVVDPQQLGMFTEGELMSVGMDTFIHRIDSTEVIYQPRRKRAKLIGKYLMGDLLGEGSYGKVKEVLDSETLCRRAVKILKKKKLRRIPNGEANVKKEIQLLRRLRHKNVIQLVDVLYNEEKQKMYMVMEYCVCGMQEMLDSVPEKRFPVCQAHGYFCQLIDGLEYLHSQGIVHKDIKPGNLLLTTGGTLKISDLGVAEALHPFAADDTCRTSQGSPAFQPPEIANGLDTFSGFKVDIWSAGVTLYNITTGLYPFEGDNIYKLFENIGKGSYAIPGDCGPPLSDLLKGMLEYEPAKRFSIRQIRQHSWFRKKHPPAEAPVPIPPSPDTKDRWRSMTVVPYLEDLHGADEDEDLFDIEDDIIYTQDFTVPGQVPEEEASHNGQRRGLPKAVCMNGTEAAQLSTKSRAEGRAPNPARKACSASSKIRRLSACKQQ
In words: Inhibition of LKB1 (unknown origin) at 10 uM by Ambit Kinomescan binding assay.

The target of experiment [5] is Leukocyte tyrosine kinase receptor (Homo sapiens) (UniProt P29376). In words: Inhibition of LTK (unknown origin) at 10 uM by Ambit Kinomescan binding assay relative to control.
Experiment [6] has as its target Ribosomal protein S6 kinase alpha-6 (Homo sapiens) (UniProt Q9UK32). Description: Inhibition of N-terminal RPS6KA6 kinase domain 1 (unknown origin) at 10 uM by Ambit Kinomescan binding assay.
Experiment [7] concerns the target T2, Serine/threonine-protein kinase ULK1 (Homo sapiens) (UniProt O75385).
T2 sequence (whole entry): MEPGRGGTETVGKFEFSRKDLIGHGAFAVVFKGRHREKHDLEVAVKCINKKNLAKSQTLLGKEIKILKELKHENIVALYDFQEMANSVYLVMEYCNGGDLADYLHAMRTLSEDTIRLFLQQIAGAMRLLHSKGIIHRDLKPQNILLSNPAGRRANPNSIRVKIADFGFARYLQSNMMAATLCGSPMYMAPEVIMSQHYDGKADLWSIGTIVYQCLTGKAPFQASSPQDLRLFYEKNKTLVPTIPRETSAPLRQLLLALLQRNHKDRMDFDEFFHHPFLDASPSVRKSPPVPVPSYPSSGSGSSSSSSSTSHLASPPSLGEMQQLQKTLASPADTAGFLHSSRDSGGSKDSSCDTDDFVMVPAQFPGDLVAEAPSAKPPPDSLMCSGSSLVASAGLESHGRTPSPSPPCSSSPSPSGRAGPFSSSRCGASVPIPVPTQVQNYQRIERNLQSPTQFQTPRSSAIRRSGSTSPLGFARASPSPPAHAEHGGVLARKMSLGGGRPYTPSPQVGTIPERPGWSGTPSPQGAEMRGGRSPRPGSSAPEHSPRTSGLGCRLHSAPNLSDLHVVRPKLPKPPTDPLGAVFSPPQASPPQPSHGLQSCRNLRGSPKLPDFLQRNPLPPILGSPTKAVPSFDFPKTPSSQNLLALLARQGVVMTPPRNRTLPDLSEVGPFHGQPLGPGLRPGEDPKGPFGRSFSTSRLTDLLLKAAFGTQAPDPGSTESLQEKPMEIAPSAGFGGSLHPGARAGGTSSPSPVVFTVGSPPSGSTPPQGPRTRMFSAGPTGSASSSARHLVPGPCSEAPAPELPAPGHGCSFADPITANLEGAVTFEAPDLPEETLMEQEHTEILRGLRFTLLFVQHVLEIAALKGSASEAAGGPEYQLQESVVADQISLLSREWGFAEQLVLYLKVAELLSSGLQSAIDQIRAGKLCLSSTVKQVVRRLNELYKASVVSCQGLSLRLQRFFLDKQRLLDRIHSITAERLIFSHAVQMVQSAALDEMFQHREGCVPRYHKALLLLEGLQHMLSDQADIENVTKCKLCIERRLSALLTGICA
Description: Inhibition of ULK1 Lys2 labeling site in human A-375 cells at 0.5 uM by KiNativ Profiling analysis relative to control. In kind it is cell-based.

The target in experiment [8] is Dual specificity mitogen-activated protein kinase kinase 2 (Homo sapiens) (UniProt P36507). Description: Inhibition of MAP2K2 Lys1 labeling site in human A-375 cells at 0.05 uM by KiNativ Profiling analysis relative to control. In kind it is cell-based.
In experiment [9] the target is Calcium/calmodulin-dependent protein kinase type II subunit alpha (Homo sapiens) (UniProt Q9UQM7). Description: Inhibition of CAMK2a K2 labeling site in human Huh-7 cells at 10 uM by KiNativ Profiling analysis relative to control. In kind it is cell-based.
For experiment [10], the target named is Serine/threonine-protein kinase Nek7 (Homo sapiens) (UniProt Q8TDX7). In words: Inhibition of NEK7 K1 labeling site in human Huh-7 cells at 10 uM by KiNativ Profiling analysis relative to control. The class given is cell-based.
In experiment [11] the target is Ribosomal protein S6 kinase alpha-3 (Homo sapiens) (UniProt P51812). Description: Inhibition of RSK2 Domain 2 K1 labeling site in human Huh-7 cells at 10 uM by KiNativ Profiling analysis relative to control. In kind it is cell-based.
In experiment [12] the target is Mitogen-activated protein kinase kinase kinase kinase 4 (Homo sapiens, UniProt O95819). Description: Inhibition of ZC1/HGK K1 labeling site harbouring TGQLAAIKVMDVTEDEEEEIKLEINMLK in human Huh-7 cells at 1 uM by KiNativ Profiling analysis relative to control. In kind it is cell-based.
Experiment [13] concerns the target Mitogen-activated protein kinase 7 (Homo sapiens) (UniProt Q13164). In words: Inhibition of Erk5 K2 labeling site in human Huh-7 cells at 1 uM by KiNativ Profiling analysis relative to control. The class given is cell-based.
Experiment [14] addresses Mitogen-activated protein kinase kinase kinase 11 (Homo sapiens) (UniProt Q16584). Description: Inhibition of MLK3 Lys2 labeling site in human Huh-7 cell lysate at 1 uM by KiNativ Profiling analysis relative to control. The class given is subcellular.
The target of experiment [15] is Tyrosine-protein kinase Fer (Homo sapiens, UniProt P16591). In words: Inhibition of FER Lys1 labeling site in human Huh-7 cells at 1 uM by KiNativ Profiling analysis relative to control. The class given is cell-based.
Experiment [16] concerns the target Phosphatidylinositol 3-kinase catalytic subunit type 3 (Homo sapiens) (UniProt Q8NEB9). Description: Inhibition of PIK3C3 ATP labeling site in human Huh-7 cells at 1 uM by KiNativ Profiling analysis relative to control. In kind it is cell-based.

The structures appear in SMILES notation. The source made the active and inactive calls. No cut-off for these calls is given here.

What is called inhibition is the drop in the measured response relative to a control, in per cent.

Sequence of Ribosomal protein S6 kinase alpha-3 (Homo sapiens) (P51812 whole entry, the tested form may be a part): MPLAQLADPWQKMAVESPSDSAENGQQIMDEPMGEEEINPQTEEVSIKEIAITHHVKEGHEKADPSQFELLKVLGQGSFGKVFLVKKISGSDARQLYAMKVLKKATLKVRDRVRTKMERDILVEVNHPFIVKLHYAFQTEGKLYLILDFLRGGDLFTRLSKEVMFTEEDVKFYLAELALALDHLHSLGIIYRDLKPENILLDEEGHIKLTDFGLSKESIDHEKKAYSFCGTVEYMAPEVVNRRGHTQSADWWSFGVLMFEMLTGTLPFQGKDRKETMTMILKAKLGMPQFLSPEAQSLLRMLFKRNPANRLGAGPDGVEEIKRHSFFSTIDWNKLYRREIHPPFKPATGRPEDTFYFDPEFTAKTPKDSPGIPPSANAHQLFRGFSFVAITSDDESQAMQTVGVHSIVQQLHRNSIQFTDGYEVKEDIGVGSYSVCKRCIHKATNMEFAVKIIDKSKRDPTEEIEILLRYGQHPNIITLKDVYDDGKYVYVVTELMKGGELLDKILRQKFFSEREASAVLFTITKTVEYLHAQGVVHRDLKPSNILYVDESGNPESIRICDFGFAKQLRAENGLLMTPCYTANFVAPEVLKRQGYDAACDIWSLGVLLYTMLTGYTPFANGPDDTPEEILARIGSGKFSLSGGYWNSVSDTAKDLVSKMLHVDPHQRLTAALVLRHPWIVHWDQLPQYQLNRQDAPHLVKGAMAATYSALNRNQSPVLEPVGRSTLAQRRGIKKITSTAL
Sequence of Ribosomal protein S6 kinase alpha-6 (Homo sapiens) (Q9UK32 whole entry, the tested form may be a part): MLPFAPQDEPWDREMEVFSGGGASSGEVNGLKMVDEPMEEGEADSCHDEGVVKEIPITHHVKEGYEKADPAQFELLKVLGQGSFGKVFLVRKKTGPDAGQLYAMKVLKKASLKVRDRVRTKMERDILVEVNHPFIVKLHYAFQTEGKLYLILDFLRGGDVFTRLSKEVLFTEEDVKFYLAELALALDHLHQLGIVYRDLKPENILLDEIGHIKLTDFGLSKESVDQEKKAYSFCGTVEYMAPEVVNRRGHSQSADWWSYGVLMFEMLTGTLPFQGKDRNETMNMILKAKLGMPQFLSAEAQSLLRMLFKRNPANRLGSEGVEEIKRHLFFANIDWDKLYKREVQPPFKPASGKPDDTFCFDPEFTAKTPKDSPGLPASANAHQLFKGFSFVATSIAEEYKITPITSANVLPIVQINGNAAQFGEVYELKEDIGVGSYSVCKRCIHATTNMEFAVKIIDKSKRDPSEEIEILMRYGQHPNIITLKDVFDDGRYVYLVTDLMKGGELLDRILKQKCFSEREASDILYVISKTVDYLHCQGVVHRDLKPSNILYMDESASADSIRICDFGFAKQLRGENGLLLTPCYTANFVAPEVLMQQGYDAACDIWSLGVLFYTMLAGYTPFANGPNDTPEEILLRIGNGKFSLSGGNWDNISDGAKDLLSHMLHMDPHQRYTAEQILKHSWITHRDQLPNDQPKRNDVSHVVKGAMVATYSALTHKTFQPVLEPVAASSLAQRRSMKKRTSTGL
Sequence of Calcium/calmodulin-dependent protein kinase type II subunit alpha (Homo sapiens) (Q9UQM7 whole entry): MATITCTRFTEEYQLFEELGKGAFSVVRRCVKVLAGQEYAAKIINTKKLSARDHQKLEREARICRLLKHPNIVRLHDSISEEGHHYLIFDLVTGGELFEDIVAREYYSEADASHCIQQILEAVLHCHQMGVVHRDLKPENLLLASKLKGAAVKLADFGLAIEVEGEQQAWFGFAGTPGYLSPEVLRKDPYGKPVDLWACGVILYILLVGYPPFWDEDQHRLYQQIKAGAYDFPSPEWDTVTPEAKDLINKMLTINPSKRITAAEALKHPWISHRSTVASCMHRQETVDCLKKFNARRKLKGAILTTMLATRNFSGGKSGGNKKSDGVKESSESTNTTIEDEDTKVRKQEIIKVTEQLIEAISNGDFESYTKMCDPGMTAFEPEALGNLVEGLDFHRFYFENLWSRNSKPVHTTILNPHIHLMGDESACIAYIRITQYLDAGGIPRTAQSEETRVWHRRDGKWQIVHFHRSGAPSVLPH
Sequence of Serine/threonine-protein kinase Nek7 (Homo sapiens) (Q8TDX7 whole entry, looked up, the tested form may be a part): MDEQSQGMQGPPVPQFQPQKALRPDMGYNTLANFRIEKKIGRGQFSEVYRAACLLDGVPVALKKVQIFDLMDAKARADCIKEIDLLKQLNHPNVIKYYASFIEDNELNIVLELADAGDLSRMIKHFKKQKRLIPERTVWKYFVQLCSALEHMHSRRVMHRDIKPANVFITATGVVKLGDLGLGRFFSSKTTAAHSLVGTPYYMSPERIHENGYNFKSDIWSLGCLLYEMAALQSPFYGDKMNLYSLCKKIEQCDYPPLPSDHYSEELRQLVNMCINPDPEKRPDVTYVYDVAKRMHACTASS
Sequence of Ephrin type-A receptor 7 (Homo sapiens) (Q15375 28-998 limits assumed): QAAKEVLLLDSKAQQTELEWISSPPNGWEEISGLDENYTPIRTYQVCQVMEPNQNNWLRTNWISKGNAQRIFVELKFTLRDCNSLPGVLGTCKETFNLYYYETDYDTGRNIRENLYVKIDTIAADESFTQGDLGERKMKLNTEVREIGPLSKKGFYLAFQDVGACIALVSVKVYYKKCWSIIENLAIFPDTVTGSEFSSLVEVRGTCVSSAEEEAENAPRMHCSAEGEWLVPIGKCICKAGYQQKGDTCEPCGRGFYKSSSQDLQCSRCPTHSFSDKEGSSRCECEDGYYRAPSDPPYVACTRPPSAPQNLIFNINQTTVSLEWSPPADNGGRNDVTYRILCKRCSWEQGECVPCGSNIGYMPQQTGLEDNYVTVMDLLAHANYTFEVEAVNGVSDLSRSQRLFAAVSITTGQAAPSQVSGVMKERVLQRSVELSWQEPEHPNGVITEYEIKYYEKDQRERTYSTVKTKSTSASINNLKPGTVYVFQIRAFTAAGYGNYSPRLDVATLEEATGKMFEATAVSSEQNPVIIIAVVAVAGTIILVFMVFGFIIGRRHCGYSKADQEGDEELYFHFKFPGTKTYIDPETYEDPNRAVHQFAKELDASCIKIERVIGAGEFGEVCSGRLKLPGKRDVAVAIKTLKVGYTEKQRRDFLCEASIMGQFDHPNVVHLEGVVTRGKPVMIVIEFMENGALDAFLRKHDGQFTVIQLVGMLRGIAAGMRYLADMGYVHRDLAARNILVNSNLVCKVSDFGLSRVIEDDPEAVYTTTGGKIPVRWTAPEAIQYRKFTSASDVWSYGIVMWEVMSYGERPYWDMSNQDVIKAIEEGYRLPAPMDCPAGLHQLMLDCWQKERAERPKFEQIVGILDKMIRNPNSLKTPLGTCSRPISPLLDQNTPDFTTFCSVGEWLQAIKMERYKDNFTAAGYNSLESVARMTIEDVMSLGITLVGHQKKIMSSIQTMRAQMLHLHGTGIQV
Sequence of Dual specificity mitogen-activated protein kinase kinase 2 (Homo sapiens) (P36507 whole entry): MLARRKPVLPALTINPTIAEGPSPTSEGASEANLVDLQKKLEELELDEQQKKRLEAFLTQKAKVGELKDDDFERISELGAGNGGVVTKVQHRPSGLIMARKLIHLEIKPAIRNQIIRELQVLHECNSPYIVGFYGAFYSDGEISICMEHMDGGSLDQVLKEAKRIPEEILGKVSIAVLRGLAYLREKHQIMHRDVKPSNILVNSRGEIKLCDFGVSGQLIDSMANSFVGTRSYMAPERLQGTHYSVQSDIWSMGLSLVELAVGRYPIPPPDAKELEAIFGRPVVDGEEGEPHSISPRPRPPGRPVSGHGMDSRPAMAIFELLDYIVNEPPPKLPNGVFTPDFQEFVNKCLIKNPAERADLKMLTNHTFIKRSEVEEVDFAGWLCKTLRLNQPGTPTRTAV
Sequence of Tyrosine-protein kinase Fer (P16591 whole entry, looked up): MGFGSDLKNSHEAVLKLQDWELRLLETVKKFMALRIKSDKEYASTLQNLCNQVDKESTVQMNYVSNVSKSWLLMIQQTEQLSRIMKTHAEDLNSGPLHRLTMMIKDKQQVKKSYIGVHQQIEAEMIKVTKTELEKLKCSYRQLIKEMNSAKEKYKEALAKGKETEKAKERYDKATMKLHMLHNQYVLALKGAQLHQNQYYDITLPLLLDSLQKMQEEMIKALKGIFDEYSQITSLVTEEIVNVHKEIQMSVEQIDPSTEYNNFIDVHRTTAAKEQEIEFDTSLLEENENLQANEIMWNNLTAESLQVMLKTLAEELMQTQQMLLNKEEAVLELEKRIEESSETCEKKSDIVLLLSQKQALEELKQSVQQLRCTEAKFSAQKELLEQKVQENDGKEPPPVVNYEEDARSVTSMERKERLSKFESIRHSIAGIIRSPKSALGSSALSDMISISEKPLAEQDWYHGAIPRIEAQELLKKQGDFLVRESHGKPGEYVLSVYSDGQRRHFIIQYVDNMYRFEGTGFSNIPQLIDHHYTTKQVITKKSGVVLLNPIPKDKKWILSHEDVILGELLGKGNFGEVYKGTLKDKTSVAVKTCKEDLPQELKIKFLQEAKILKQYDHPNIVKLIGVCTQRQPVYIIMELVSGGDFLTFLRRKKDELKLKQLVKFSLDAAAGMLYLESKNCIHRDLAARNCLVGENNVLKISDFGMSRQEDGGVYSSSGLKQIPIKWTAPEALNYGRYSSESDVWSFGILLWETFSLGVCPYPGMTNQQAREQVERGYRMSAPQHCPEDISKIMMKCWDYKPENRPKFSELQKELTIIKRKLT
Sequence of Tyrosine-protein kinase Yes (Homo sapiens) (P07947 2-543 limits assumed): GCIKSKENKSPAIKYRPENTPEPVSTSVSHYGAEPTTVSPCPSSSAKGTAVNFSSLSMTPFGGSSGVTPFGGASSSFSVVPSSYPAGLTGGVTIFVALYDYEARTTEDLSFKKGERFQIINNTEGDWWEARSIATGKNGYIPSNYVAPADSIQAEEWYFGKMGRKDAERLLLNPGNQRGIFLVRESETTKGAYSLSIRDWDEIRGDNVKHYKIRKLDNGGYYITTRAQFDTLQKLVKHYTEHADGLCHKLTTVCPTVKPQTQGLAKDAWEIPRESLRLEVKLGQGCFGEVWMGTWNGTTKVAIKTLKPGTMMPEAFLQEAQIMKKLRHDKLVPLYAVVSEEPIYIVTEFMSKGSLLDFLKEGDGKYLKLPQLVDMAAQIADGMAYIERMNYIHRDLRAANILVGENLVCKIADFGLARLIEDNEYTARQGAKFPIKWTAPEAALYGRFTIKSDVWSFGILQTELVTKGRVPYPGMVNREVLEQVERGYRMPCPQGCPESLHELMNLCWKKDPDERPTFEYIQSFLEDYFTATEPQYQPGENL

For the compound `CCN1CCN(Cc2ccc(NC(=O)c3ccc(C)c(/C=C/c4cnc5[nH]ccc5c4OC)c3)cc2C(F)(F)F)CC1`, the inhibition stood at 16.5% in [1] and 38.9% in experiment [2].
With `CCN1CCN(Cc2ccc(NC(=O)c3ccc(C)c(Oc4ccnc5[nH]ccc45)c3)cc2C(F)(F)F)CC1`, the inhibition result in [3], in experiment [4], in [6] and in experiment [11] was “inactive” throughout. Also, the inhibition is 1.2% in experiment [5]; -6.3% in experiment [7]; 2.9% in experiment [8]; 6.2% in experiment [9]; -8.8% in [10]; 7.6% in experiment [12]. In addition, in [13], the inhibition is 14.6%.
As for `CNc1cc(Oc2cc(C(=O)Nc3cc(N4CCN(C)CC4)cc(C(F)(F)F)c3)ccc2C)ncn1`, the inhibition in experiment [14] is 3.4%; in experiment [15] it was -7.1%; in experiment [16], 8.9%.
